Key:
[1] = target: T1, Nitric oxide synthase 3 (Bos taurus) (UniProt P29473); assay: Inhibition of bovine recombinant eNOS expressed in Escherichia coli assessed as conversion of [gamma-14C]L-arginine to [14C]L-citrulline at 100 uM by radioactive assay relative to control; design: scale not given: the % may be the effect or the level left
T1 sequence (whole entry): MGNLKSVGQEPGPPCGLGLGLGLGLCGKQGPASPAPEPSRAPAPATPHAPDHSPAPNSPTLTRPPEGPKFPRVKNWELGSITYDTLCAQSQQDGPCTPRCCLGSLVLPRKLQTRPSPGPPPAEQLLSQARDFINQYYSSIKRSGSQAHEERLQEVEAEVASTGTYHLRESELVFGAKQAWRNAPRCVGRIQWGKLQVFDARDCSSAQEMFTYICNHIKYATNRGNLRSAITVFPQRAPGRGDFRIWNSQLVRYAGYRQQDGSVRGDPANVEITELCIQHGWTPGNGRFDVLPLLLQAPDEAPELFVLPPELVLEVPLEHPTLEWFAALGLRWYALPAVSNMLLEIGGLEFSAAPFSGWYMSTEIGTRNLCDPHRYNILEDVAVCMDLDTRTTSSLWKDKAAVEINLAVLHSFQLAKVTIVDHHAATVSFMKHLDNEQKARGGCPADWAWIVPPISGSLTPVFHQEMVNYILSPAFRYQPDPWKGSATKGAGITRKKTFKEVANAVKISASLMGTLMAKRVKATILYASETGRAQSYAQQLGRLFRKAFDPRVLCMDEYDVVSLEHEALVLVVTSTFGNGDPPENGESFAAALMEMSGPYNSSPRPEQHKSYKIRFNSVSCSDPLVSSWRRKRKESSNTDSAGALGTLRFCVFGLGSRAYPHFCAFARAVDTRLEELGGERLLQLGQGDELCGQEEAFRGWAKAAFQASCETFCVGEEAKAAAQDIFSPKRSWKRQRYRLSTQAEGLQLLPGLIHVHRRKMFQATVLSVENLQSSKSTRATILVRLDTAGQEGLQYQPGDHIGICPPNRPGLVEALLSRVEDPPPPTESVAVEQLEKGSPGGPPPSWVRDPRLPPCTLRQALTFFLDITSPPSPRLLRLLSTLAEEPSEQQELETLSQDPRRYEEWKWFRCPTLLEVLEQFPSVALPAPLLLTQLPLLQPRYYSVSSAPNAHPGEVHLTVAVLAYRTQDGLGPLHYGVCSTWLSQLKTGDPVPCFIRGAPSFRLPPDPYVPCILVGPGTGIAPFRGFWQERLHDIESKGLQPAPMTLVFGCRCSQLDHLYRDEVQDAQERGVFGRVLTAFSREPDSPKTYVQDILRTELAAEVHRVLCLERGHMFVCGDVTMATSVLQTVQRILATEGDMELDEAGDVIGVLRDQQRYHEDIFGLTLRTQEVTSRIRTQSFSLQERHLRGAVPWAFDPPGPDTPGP
Summary of the method: (§1)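 Purified enzymes: rat nNOS from S. cerevisiae, murine iNOS and bovine eNOS from E. coli. Reaction 5 min at 37 °C in 50 mM Hepes pH 7.4 with DTT, 1 mM NADPH, H4B, FAD, FMN, [14C]L-arginine (2.5 µM L-arginine) and 100 µM compound in 1% DMSO. nNOS/eNOS also got 1 mM CaCl2 and CaM, which iNOS lacked. [14C]citrulline isolated on Dowex and counted by scintillation; % of DMSO control, n=3.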

[2] = target: T1, Nitric oxide synthase 3 (Bos taurus); assay: Inhibition of bovine eNOS expressed in insect Sf9 cells assessed as residual activity at 100 uM by Griess assay relative to control
Summary of the method: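 Bovine eNOS from Sf9 cells. Reaction: triethanolamine buffer pH 7.5, 0.5 mM Ca2+, 10 µg/ml CaM, 10 µM H4B, FAD, FMN, 0.5 mM NADPH, 1 mM L-arginine, with 100 µM compound, 20 min at 37 °C. After NADPH removal by LDH/pyruvate, nitrite measured by Griess at 543 nm. Expressed as % residual activity versus 1% DMSO control, 5 experiments.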

[3] = system: RAW264.7; assay: Cytotoxicity against mouse RAW264.7 cells at 100 uM; assay type: cell-based; conditions: raw264.7, 100 µM
[4] = target: T2, Nitric oxide synthase, inducible (Mus musculus) (UniProt P29477); assay: Inhibition of mouse recombinant iNOS expressed in Escherichia coli assessed as conversion of [gamma-14C]L-arginine to [14C]L-citrulline at 100 uM by radioactive assay relative to control; design: scale not given: the % may be the effect or the level left; summary of the method: as §1
T2 sequence (whole entry): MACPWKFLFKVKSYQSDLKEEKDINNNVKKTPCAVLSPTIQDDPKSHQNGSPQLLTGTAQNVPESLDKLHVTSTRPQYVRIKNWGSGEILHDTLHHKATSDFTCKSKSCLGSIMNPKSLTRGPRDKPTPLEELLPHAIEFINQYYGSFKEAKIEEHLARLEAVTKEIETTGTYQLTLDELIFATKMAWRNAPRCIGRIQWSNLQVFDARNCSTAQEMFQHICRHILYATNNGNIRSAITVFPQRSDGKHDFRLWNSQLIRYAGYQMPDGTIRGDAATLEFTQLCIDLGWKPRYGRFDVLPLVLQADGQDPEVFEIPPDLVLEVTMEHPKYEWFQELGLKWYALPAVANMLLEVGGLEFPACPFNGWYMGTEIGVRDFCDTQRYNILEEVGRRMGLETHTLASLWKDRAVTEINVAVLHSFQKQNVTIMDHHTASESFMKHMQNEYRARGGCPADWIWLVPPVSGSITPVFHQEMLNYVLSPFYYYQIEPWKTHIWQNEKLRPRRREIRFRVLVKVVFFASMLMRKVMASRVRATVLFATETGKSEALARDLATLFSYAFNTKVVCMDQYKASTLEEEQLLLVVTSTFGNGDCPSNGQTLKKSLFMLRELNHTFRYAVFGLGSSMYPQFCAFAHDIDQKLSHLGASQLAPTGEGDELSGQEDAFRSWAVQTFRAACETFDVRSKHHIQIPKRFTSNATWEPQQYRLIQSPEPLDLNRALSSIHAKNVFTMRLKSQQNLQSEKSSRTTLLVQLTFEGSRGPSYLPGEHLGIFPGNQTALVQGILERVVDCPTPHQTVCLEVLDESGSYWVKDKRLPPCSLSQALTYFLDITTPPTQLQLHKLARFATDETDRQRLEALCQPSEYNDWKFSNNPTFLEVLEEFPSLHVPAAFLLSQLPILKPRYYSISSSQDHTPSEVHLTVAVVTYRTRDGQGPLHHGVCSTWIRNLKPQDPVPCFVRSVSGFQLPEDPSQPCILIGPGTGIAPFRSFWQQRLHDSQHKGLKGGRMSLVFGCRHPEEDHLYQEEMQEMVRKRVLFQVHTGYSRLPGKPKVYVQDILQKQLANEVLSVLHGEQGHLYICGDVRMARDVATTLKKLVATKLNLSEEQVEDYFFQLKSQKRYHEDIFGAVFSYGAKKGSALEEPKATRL

[5] = target: T2, Nitric oxide synthase, inducible (Mus musculus); assay: Inhibition of mouse iNOS expressed in insect Sf9 cells assessed as residual activity at 100 uM by Griess assay relative to control
Summary of the method: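 Murine iNOS produced in Sf9 insect cells. Buffer: 50 mM triethanolamine pH 7.5, 1 mM CHAPS, 10 mM 2-mercaptoethanol, 0.5 mM EDTA. Additions: 1 mM Mg2+, 5 µM FAD, 5 µM FMN, 0.5 mM NADPH, 10 µM H4B, 10 µg/ml CaM, 1 mM L-arginine. Compound at 100 µM final, 37 °C for 20 min. NADPH removed with LDH/pyruvate, then Griess read at 543 nm. Values are % of 1% DMSO control, 5 experiments.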

[6] = target: Nitric oxide synthase 1 (Rattus norvegicus) (UniProt P29476); assay: Inhibition of rat recombinant nNOS expressed in Saccharomyces cerevisiae assessed as conversion of [gamma-14C]L-arginine to [14C]L-citrulline at 100 uM by radioactive assay relative to control; design: scale not given: the % may be the effect or the level left; summary of the method: as §1
Sequence of Nitric oxide synthase 1 (Rattus norvegicus) (P29476 whole entry): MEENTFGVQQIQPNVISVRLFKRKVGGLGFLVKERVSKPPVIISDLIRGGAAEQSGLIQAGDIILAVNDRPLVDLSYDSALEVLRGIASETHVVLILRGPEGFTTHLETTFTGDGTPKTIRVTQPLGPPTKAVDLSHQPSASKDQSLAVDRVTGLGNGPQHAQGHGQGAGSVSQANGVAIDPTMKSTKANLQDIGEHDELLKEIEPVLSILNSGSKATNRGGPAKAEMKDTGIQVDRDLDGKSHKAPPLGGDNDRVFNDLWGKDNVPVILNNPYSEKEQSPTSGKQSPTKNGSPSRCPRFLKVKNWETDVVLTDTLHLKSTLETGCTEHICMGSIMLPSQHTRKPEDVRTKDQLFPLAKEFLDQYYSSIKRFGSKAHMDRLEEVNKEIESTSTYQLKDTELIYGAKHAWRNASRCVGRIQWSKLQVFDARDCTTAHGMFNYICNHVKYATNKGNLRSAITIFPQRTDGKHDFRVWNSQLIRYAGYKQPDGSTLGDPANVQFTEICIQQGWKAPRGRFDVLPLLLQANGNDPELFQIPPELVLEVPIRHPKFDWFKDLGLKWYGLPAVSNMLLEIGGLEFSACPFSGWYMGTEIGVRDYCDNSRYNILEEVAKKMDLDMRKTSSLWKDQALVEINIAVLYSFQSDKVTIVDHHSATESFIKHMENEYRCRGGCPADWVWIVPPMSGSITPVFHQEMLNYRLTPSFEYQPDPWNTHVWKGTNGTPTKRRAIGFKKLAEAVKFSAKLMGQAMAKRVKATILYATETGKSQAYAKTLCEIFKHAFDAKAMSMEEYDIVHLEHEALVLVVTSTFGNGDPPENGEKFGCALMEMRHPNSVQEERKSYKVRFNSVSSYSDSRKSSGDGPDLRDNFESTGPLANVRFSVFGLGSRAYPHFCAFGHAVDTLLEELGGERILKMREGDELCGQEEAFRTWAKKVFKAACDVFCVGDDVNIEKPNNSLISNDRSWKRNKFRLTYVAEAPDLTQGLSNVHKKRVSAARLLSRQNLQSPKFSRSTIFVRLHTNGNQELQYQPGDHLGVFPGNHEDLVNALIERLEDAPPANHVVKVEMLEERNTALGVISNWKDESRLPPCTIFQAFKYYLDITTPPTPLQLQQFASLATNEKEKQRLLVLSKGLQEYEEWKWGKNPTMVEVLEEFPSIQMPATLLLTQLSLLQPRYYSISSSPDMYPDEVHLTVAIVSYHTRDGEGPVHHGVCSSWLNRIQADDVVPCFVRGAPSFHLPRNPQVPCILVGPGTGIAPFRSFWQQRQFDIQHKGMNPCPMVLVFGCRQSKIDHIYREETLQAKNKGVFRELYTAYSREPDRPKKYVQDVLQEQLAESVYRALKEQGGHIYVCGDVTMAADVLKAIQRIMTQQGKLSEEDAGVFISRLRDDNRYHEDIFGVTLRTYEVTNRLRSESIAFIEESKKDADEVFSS

[7] = target: T2, Nitric oxide synthase, inducible (Mus musculus); assay: Inhibition of iNOS in LPS and IFN-gamma-stimulated mouse RAW264.7 cells assessed as inhibition of nitrite accumulation at 100 uM after 15 hrs by Griess assay; assay type: cell-based
Summary of the method: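 RAW 264.7 macrophages seeded at 100,000 cells/well in RPMI 1640 with 5% FCS and grown 24 h. Stimulated with 40 U/ml γ-IFN and 50 ng/ml LPS, with compound at 100 µM in 1% DMSO, for 15 h at 37 °C. Supernatant nitrite measured with Griess reagent at 550 nm against an NaNO2 calibration; 6–8 determinations.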

[8] = target: T2, Nitric oxide synthase, inducible (Mus musculus); assay: Inhibition of mouse recombinant iNOS expressed in Escherichia coli assessed as NADPH consumption at 100 uM after 2 mins by spectrophotometry
Summary of the method: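 Murine iNOS from E. coli (15–50 nM final) in 50 mM Hepes pH 7.4 with 5 mM DTT, 100 µM CaCl2, 200 µM NADPH, 10 µM H4B, 100 µM L-arginine and 100 µM compound. Cofactors and compound preincubated 2 min at 37 °C, enzyme added, and A340 followed for 3 min (ε 6.2 mM-1 cm-1). Given as % of 1% DMSO control NADPH oxidase rate.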

[9] = target: T3, Nitric oxide synthase 3 (Homo sapiens) (UniProt P29474); assay: Inhibition of human eNOS assessed as residual activity at 100 uM by Griess assay relative to control
T3 sequence (whole entry): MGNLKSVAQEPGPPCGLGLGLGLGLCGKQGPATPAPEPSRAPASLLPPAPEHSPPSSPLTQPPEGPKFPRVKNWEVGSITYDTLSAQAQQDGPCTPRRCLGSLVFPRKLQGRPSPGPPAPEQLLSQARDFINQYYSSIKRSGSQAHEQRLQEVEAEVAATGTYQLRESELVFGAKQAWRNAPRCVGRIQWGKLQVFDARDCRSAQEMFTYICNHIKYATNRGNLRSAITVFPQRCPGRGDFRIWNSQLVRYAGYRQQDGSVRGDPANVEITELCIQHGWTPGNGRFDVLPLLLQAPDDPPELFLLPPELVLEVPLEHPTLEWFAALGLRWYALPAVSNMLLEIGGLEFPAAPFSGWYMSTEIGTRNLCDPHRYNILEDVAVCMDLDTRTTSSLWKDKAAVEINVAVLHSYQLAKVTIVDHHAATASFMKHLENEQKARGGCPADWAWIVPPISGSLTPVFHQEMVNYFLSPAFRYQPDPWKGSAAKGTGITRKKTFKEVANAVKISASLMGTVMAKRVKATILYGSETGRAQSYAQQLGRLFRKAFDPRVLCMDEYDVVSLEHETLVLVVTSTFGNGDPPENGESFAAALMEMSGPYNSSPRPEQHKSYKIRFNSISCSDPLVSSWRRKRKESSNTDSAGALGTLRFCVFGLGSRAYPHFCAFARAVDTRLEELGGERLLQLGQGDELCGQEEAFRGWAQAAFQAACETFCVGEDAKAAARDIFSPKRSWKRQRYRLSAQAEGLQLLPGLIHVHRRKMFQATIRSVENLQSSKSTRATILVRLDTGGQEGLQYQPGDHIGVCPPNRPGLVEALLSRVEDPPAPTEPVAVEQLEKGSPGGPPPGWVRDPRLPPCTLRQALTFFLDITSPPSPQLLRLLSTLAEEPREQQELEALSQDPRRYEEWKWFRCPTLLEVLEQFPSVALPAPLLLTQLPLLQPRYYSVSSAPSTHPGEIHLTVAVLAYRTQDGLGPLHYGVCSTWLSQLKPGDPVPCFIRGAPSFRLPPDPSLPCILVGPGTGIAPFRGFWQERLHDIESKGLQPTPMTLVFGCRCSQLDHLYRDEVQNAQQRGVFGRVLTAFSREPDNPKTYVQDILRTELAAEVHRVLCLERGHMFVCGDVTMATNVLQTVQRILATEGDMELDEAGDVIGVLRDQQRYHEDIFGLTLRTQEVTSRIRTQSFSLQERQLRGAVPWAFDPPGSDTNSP
Summary of the method: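 Human eNOS expressed in Pichia pastoris. Incubated 20 min at 37 °C in triethanolamine pH 7.5 with 0.5 mM Ca2+, CaM, H4B 10 µM, FAD/FMN 5 µM, NADPH 0.5 mM, L-arginine 1 mM and compound at 100 µM final. Nitrite read by Griess (543 nm) after LDH/pyruvate NADPH removal; % of 1% DMSO control from 5 experiments.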

[10] = target: Nitric oxide synthase, inducible (Homo sapiens) (UniProt P35228); assay: Inhibition of human iNOS expressed in insect Sf9 cells assessed as residual activity at 100 uM by Griess assay relative to control
Sequence of Nitric oxide synthase, inducible (Homo sapiens) (P35228 whole entry): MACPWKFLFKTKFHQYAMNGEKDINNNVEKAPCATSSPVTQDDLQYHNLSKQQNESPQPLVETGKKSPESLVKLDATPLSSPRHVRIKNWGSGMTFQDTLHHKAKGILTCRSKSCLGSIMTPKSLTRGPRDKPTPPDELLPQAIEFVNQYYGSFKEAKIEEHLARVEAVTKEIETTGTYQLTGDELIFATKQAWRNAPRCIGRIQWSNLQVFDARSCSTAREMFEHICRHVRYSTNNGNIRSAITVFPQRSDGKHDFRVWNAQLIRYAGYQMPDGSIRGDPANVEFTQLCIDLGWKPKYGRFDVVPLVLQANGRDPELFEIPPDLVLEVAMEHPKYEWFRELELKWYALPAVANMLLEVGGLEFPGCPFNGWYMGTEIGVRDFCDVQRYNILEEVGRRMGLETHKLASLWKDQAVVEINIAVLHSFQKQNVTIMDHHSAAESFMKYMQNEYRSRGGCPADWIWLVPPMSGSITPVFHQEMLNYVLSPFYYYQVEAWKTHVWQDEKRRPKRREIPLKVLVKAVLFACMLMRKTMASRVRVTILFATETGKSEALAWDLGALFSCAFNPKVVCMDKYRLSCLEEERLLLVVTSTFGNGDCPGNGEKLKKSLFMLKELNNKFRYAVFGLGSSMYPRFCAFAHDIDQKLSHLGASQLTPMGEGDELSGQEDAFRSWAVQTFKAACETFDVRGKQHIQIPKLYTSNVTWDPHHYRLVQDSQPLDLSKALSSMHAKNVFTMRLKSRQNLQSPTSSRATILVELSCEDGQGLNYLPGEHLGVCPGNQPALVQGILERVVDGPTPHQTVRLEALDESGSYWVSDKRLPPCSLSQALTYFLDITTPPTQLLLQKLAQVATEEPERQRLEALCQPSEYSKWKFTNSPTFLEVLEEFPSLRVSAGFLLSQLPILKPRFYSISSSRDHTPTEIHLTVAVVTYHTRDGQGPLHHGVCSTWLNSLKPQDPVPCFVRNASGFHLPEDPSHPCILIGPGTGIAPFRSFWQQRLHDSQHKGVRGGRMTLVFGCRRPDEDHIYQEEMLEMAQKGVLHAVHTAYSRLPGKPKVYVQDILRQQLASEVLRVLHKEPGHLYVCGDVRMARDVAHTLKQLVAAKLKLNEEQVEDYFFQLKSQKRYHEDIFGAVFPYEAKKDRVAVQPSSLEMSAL
Summary of the method: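 Human iNOS made in Sf9 cells, incubated at 37 °C for 20 min in 50 mM triethanolamine pH 7.5 with 1 mM Mg2+, FAD/FMN 5 µM each, 0.5 mM NADPH, 10 µM H4B, CaM and 1 mM L-arginine. Compound 100 µM final. NADPH cleared with lactate dehydrogenase/pyruvate before Griess reaction (543 nm). Residual activity relative to 1% DMSO control; mean of 5 experiments.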

[11] = Lipophilicity, log D at pH 7.4 by HPLC method; conditions: buffer

Activity [1] [%] | Activity [2] [%] | Activity [4] [%] | Activity [5] [%] | Activity [6] [%] | inhibition [7] [%] | Remaining NADPH oxidation rate (% of DMSO control) [8] [%] | Activity [9] [%] | Activity [10] [%] | logD [11] | SMILES | Activity [3]
94 | 95 | 96 | 102 | 48 | 67 | 89 | – | – | – | COc1ccc(C(=O)C2CN=C3C(C)=CC=CN3C2)cc1OC (stereo unspecified) | Non-toxic
100 | 94 | 100 | 86 | 92 | 60 | 91 | – | – | – | Cc1ccc(C(=O)C2CN=C3C=CC=CN3C2)cc1.[O-][Cl+3]([O-])([O-])O (stereo unspecified) | Non-toxic
– | – | – | – | – | 98 | – | 84 | 106 | 2.8 | CC1=CC=CC2=NCC(C(=O)c3ccc(-c4ccc(Br)cc4)cc3)CN12.[O-][Cl+3]([O-])([O-])O (stereo unspecified) | Non-toxic

From ChEMBL document CHEMBL1152488, “Synthesis and evaluation of pyrido[1,2-a]pyrimidines as inhibitors of nitric oxide synthases” (Eur J Med Chem, 2009)
